ChEMBL document CHEMBL4699586, “Synthesis and biological evaluation of NQO1-activated prodrugs of podophyllotoxin as antitumor agents” (Bioorg Med Chem, 2020)
The source made the active and inactive calls. No cut-off for these calls is given here.

Legend:
HepG2 [1] = assay: Induction of apoptosis in human HepG2 cells assessed as late apoptotic cells at 50 nM incubated for 24 hrs by annexin V-FITC and propidium iodide based flow cytometry analysis (reference value: 1.56 %); type: functional
[2] = Toxicity in BALB/c mouse xenografted with human HepG2 cells assessed as animal death at 10 mg/kg, ip administered every other day for 17 consecutive days and measured on day 17; type: organism-based; settings: in vivo, 408 h, time 17 day
Procedure, shortened: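 HepG2 s.c. xenografts in BALB/c nude mice, 6 per group. Compound given i.p. every other day for 17 days in 5% DMSO/40% PEG300/5% Tween-80/50% saline. Deaths recorded over the experimental period. Body weight monitored every 2 days.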

HepG2 [3] = assay: Induction of apoptosis in human HepG2 cells assessed as necrotic cells at 50 nM incubated for 24 hrs by annexin V-FITC and propidium iodide based flow cytometry analysis (reference value: 0.94 %); type: functional
A549 [4] = assay: Cytotoxicity against hypoxia-induced human A549 cells assessed as reduction in cell viability incubated for 48 hrs by MTT assay; type: functional, cell-based; settings: A549, 48 h
Procedure, shortened: (§1)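 Cell lines A549, HepG2, hypoxic A549/Hyp and HepG2/Hyp, taxol-resistant A549/T, and normal LO2. Log-phase cells allowed to adhere in 96-well plates, then exposed to compound for 48 h. MTT added for 2–3 h. Formazan dissolved in DMSO and absorbance read at 570 nm; IC50 derived.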

A549 [5] = assay: Cytotoxicity against taxol-resistant human A549 cells assessed as reduction in cell viability incubated for 48 hrs by MTT assay; type: functional, cell-based; settings: A549, 48 h; procedure, shortened: as §1
HepG2 [6] = assay: Induction of apoptosis in human HepG2 cells assessed as viable cells at 50 nM incubated for 24 hrs by annexin V-FITC and propidium iodide based flow cytometry analysis (reference value: 95.66 %); type: functional; settings: read-out: Activity
HepG2 [7] = assay: Cytotoxicity against hypoxia-induced human HepG2 cells assessed as reduction in cell viability incubated for 48 hrs by MTT assay; type: functional, cell-based; settings: HepG2, 48 h; procedure, shortened: as §1
L02 = assay: Cytotoxicity against NQO1-deficient human L02 cells assessed as reduction in cell viability incubated for 48 hrs by MTT assay; type: cell-based; settings: L02, 48 h; procedure, shortened: as §1
A549 [8] = assay: Cytotoxicity against human A549 cells overexpressing NQO1 assessed as reduction in cell viability incubated for 48 hrs by MTT assay; type: functional, cell-based; settings: A549, 48 h; procedure, shortened: as §1
HepG2 [9] = assay: Cytotoxicity against human HepG2 cells overexpressing NQO1 assessed as reduction in cell viability incubated for 48 hrs by MTT assay; type: functional, cell-based; settings: HepG2, 48 h; procedure, shortened: as §1
HepG2 [10] = assay: Induction of apoptosis in human HepG2 cells assessed as early apoptotic cells at 50 nM incubated for 24 hrs by annexin V-FITC and propidium iodide based flow cytometry analysis (reference value: 1.84 %); type: functional
[11] = Metabolic stability in human liver S9 fraction at 10 uM incubated for 9 hrs in presence of NADPH by HPLC analysis; type: ADME, subcellular; settings: s9, 9 h
Procedure, shortened: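 Pooled human liver S9 fraction (0.5 mg) in 10 mM PBS pH 7.4 with 2% Tween 80, substrate 10 μM, 37 °C; started with 100 μM NADPH, quenched with cold acetonitrile at 0–540 min; centrifuged supernatant analysed by HPLC, UV 292 nm; triplicate.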

Tubulin (Homo sapiens) = Tubulin (Homo sapiens) (UniProt P68371+Q9H4B7+P0DPH7+P68366+Q13509+Q71U36+P04350+Q3ZCM7+P07437+P68363+Q9BQE3+Q6PEY2+Q13885+Q9BVA1+Q9BUF5); assay: Inhibition of microtubule assembly in human HepG2 cells at 50 nM incubated for 48 hrs by immunofluorescence microscopic analysis; type: cell-based
Procedure, shortened: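 HepG2 seeded 12 h at 37 °C, 5% CO₂, then exposed 48 h alongside DMSO vehicle; methanol-fixed, permeabilized in 0.5% Triton X-100/PBS, α-tubulin primary antibody overnight at 4 °C, fluorescent secondary 1 h, DAPI nuclear counterstain; fluorescence microscopy imaging of microtubule networks.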

Sus scrofa [12] = species: Sus scrofa; assay: Inhibition of porcine tubulin polymerization at 3 uM in presence of NQO1 and NADPH measured for 1 hr for every 30 sec
Procedure, shortened: (§2)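 Commercial tubulin polymerization kit run per manufacturer; test agent at 3 μM with vehicle control, with or without added NQO1 depending on group; absorbance at 340 nm read every 30 s for 1 h to give polymerization/depolymerization kinetic curves.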

[13] = molecular target: T1, NAD(P)H dehydrogenase [quinone] 1 (Homo sapiens, UniProt P15559); assay: Prodrug release assessed as recombinant NQO1 (unknown origin)-mediated 6-hydroxy-4,4,5,7-tetramethylchroman-2-one formation formation at 20 uM measured after 30 mins in presence of NADPH by HRMS analysis; type: ADME; settings: 0.5 h
Procedure, shortened: (§3)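 Recombinant NQO1 (final 10 μg/mL) added to start reaction in 10 mM PBS with 2% Tween 80, 100 μM NADPH and 20 μM prodrug. Incubated at 37 °C, stopped with cold acetonitrile and centrifuged cold. Supernatant analysed by HRMS for release fragments.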

[14] = Toxicity in BALB/c mouse xenografted with human HepG2 cells assessed as damage in lung at 5 to 10 mg/kg, ip administered every other day for 17 consecutive days and measured on day 17 by H&E staining based light microscopic analysis; type: organism-based; settings: in vivo, 408 h, dose 5-10 mg/kg, time 17 day
Procedure, shortened: (§4)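 Six-week-old BALB/c nude mice carrying s.c. HepG2 tumours (5×10⁶ cells in PBS) randomized at 70–100 mm³, 6 per group; i.p. dosing every other day for 17 days in 5% DMSO/40% PEG300/5% Tween 80/50% saline; day-17 organs fixed in 4% paraformaldehyde, paraffin-embedded, H&E stained, light microscopy versus control.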

Sus scrofa [15] = species: Sus scrofa; assay: Inhibition of porcine tubulin polymerization at 3 uM measured every 30 secs for 1 hr; procedure, shortened: as §2
HepG2 [16] = assay: Induction of cell cycle arrest in human HepG2 cells assessed as increase in cells accumulation at G2/M phase at 50 nM incubated for 24 hrs by propidium iodide based flow cytometry analysis relative to control; type: functional
Procedure, shortened: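 HepG2 plated in 12-well plates for 24 h, treated with compound (50 nM) for 24 h. Harvested, washed twice in cold PBS, held in 70% ethanol for 3 h. RNase A treatment 1 h at ambient temperature, then PI stain. Phase distribution by flow cytometry, compared with DMSO control.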

[17] = Toxicity in BALB/c mouse xenografted with human HepG2 cells assessed as damage in spleen at 5 to 10 mg/kg, ip administered every other day for 17 consecutive days and measured on day 17 by H&E staining based light microscopic analysis; type: organism-based; settings: in vivo, 408 h, dose 5-10 mg/kg, time 17 day; procedure, shortened: as §4
[18] = molecular target: T1, NAD(P)H dehydrogenase [quinone] 1; assay: Prodrug release assessed as recombinant NQO1 (unknown origin)-mediated N-(4-methylenecyclohexa-2,5-dienylidene)methanamine formation formation at 20 uM measured after 30 mins in presence of NADPH by HRMS analysis; type: ADME; settings: 0.5 h; procedure, shortened: as §3
HepG2 [19] = assay: Antitumor activity against human HepG2 cells xenografted in BALB/c nude mouse assessed as tumor growth suppression at 10 mg/kg, ip administered every other day for 17 consecutive days and measured on day 17 by caliper analysis relative to control; type: functional; settings: 408 h, time 17 day, read-out: TGI
Procedure, shortened: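 BALB/c nude mice, 6 weeks old, given 5×10^6 HepG2 cells s.c. in sterile PBS. Randomized at tumour 70–100 mm³, 6 per group. Dosing i.p. every other day for 17 days in 5% DMSO/40% PEG300/5% Tween-80/50% saline; vehicle arm as control. Caliper volume every 2 days as V = AB²/2. Tumours excised and weighed on day 17; growth inhibition rate calculated.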

[20] = molecular target: T1, NAD(P)H dehydrogenase [quinone] 1; assay: Prodrug release assessed as recombinant NQO1 (unknown origin)-mediated podophyllotoxin formation at 20 uM measured after 30 mins in presence of NADPH by HRMS analysis; type: ADME; settings: 0.5 h; procedure, shortened: as §3
[21] = Metabolic stability in rat plasma at 10 uM incubated for 9 hrs in presence of NADPH by HPLC analysis; type: ADME, cell-free
Procedure, shortened: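 Rat plasma deproteinized by vortexing and centrifugation (10000 rpm, 5 min); supernatant incubated with 10 μM substrate plus 2% Tween 80 at 37 °C for 0–540 min; after centrifugation, supernatant analysed by HPLC (UV 292 nm); run in triplicate.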

[22] = Selectivity index, ratio of IC50 for NQO1-deficient human L02 cells to IC50 for human HepG2 cells overexpressing NQO1 incubated for 48 hrs by MTT assay
Procedure, shortened: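 IC50 in LO2 divided by IC50 in HepG2. Both from MTT after 48 h exposure, with absorbance read at 570 nm.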

[23] = Stability of the compound in PBS buffer at 10 uM at pH 5 to 9 incubated for 9 hrs in presence of NADPH by HPLC analysis; type: physicochemical; settings: pH 5, 9 h
Procedure, shortened: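 No NQO1 present; 10 μM substrate with 100 μM NADPH in PBS containing 2% Tween 80 across pH values 5–9 at 37 °C; timed samples quenched with cold acetonitrile, centrifuged, and quantified by C18 HPLC with UV detection at 292 nm; triplicate.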

[24] = Toxicity in BALB/c mouse xenografted with human HepG2 cells assessed as damage in kidney at 5 to 10 mg/kg, ip administered every other day for 17 consecutive days and measured on day 17 by H&E staining based light microscopic analysis; type: organism-based; settings: in vivo, 408 h, dose 5-10 mg/kg, time 17 day; procedure, shortened: as §4
[25] = Toxicity in BALB/c mouse xenografted with assessed as damage in heart at 5 to 10 mg/kg, ip administered every other day for 17 consecutive days and measured on day 17 by H&E staining based light microscopic analysis; type: organism-based; settings: in vivo, 408 h, dose 5-10 mg/kg, time 17 day; procedure, shortened: as §4
[26] = Toxicity in BALB/c mouse xenografted with human HepG2 cells assessed as damage in liver at 5 to 10 mg/kg, ip administered every other day for 17 consecutive days and measured on day 17 by H&E staining based light microscopic analysis; type: organism-based; settings: in vivo, 408 h, dose 5-10 mg/kg, time 17 day; procedure, shortened: as §4
[27] = Toxicity in BALB/c mouse xenografted with human HepG2 cells assessed as body weight reduction at 10 mg/kg, ip administered every other day for 17 consecutive days and measured on day 17; type: organism-based; settings: in vivo, 408 h, time 17 day
Procedure, shortened: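 HepG2 xenografts in 6-week BALB/c nude mice (s.c., 5×10⁶ cells), grouped at 70–100 mm³, n=6; i.p. dosing every other day for 17 days in 5% DMSO/40% PEG300/5% Tween 80/50% saline vehicle; body weight recorded every 2 days.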

T1 sequence (P15559 whole entry, the tested form may be a part): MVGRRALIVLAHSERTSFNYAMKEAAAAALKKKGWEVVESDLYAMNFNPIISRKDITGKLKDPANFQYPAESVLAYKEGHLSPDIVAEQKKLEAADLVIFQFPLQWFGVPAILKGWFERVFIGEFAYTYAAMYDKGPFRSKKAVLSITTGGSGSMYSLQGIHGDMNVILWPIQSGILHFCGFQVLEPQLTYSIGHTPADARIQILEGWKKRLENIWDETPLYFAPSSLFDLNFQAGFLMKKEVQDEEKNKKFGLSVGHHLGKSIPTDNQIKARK

Row | SMILES | Activity (HepG2 [1]) [%] | Activity (HepG2 [3]) [%] | IC50 (A549 [4]) [nM] | IC50 (A549 [5]) [nM] | viability at 0.05 µM (HepG2 [6]) [%] | IC50 (HepG2 [7]) [nM] | IC50 (L02) [nM] | IC50 (A549 [8]) [nM] | IC50 (HepG2 [9]) [nM] | Activity (HepG2 [10]) [%] | other results
1 | COc1cc([C@@H]2c3cc4c(cc3[C@H](O)[C@H]3COC(=O)[C@H]23)OCO4)cc(OC)c1OC [PODOFILOX] | 6.08 | 7.38 | 291 | 338 | 83.7 | 209 | 85 | 105 | 83 | 2.88 | Activity [2]: Toxic
2 | COc1cc([C@@H]2c3cc4c(cc3[C@@H](OC(=O)OCc3ccc(NC(=O)CC(C)(C)C5=C(C)C(=O)C(C)=C(C)C5=O)cc3)[C@H]3COC(=O)[C@H]23)OCO4)cc(OC)c1OC |  |  | 596 | 574 |  | 425 | 452 | 274 | 262 |  | 
3 | COc1cc([C@@H]2c3cc4c(cc3[C@@H](OC(=O)OCc3ccc(N(C)C(=O)CC(C)(C)C5=C(C)C(=O)C(C)=C(C)C5=O)cc3)[C@H]3COC(=O)[C@H]23)OCO4)cc(OC)c1OC | 15.76 | 18.99 | 185 | 197 | 63.5 | 113 | 312 | 100 | 84 | 1.74 | Stabilty [11]: Stable; inhibition (Tubulin (Homo sapiens)): Active; inhibition (Sus scrofa [12]): Active; Drug metabolism [13]: Metabolite_Detected; Activity [14]: Non-Toxic; inhibition (Sus scrofa [15]): inactive; Activity (HepG2 [16]): 27.3%; Activity [17]: Non-Toxic; Drug metabolism [18]: Metabolite_Detected; inhibition in vivo at 10 mg/kg (HepG2 [19]): 64%; Drug metabolism [20]: Metabolite_Detected; Stabilty [21]: Stable; Ratio IC50 [22]: 3.72; Stabilty [23]: Stable; Activity [24]: Non-Toxic; Activity [25]: Non-Toxic; Activity [26]: Non-Toxic; Activity [27]: Non-Toxic
4 | COc1cc([C@@H]2c3cc4c(cc3[C@@H](OC(=O)CC(C)(C)C3=C(C)C(=O)C(C)=C(C)C3=O)[C@H]3COC(=O)[C@H]23)OCO4)cc(OC)c1OC |  |  | 315 | 302 |  | 193 | 228 | 160 | 107 |  | 
